ChEMBL document CHEMBL4371053, “A novel tetrazole analogue of resveratrol is a potent anticancer agent” (Bioorg Med Chem Lett, 2019)
The source made the active and inactive calls. The calls are words filed in the database; no cut-off is given here.

Experiments:
NCI-H460 = test: Growth inhibition of human NCI-H460 cells at 10 uM after 48 hrs by sulforhodamine B assay relative to control; format: functional; details: NCI-H460, 48 h, values are per cent of control
Outline: (§1)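 NCI-60 single-dose screen. Cells exposed to 10⁻⁵ M or to vehicle for 48 h. Growth measured by sulforhodamine B optical density before and after exposure. Reported as percent growth relative to vehicle control and to time-zero cell number; negative values indicate cell kill.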

NCI-H522 = test: Growth inhibition of human NCI-H522 cells at 10 uM after 48 hrs by sulforhodamine B assay relative to control; format: functional; details: NCI-H522, 48 h, values are per cent of control; outline: as §1
MDA-MB-435 = test: Growth inhibition of human MDA-MB-435 cells at 10 uM after 48 hrs by sulforhodamine B assay relative to control; format: functional; details: MDA-MB-435, 48 h, values are per cent of control; outline: as §1
OVCAR-3 [1] = test: Growth inhibition of human OVCAR3 cells at 10 uM after 48 hrs by sulforhodamine B assay relative to control; format: functional; details: OVCAR-3, 48 h, values are per cent of control; outline: as §1
A498 = test: Growth inhibition of human A498 cells at 10 uM after 48 hrs by sulforhodamine B assay relative to control; format: functional; details: A498, 48 h, values are per cent of control; outline: as §1
DU-145 = test: Growth inhibition of human DU145 cells at 10 uM after 48 hrs by sulforhodamine B assay relative to control; format: functional; details: DU-145, 48 h, values are per cent of control; outline: as §1
CCRF-CEM = test: Growth inhibition of human CCRF-CEM cells incubated for 48 hrs by sulforhodamine B assay; format: functional
Outline: (§2)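 NCI-60 five-dose study at 10⁻⁴, 10⁻⁵, 10⁻⁶, 10⁻⁷ and 10⁻⁸ M, 48 h incubation. Growth determined from sulforhodamine B optical density before and after exposure, relative to vehicle control and time-zero counts. GI₅₀ is the molar concentration giving 50% growth inhibition.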

HL-60(TB) = test: Growth inhibition of human HL-60(TB) cells incubated for 48 hrs by sulforhodamine B assay; format: functional; details: HL-60, 48 h; outline: as §2
MOLT-4 = test: Growth inhibition of human MOLT4 cells incubated for 48 hrs by sulforhodamine B assay; format: functional; details: MOLT-4, 48 h; outline: as §2
A549 = test: Growth inhibition of human A549/ATCC cells incubated for 48 hrs by sulforhodamine B assay; format: functional; details: A549, 48 h; outline: as §2
HOP-62 = test: Growth inhibition of human HOP62 cells incubated for 48 hrs by sulforhodamine B assay; format: functional; details: HOP-62, 48 h; outline: as §2
NCI-H23 = test: Growth inhibition of human NCI-H23 cells incubated for 48 hrs by sulforhodamine B assay; format: functional; details: NCI-H23, 48 h; outline: as §2
COLO 205 = test: Growth inhibition of human COLO205 cells incubated for 48 hrs by sulforhodamine B assay; format: functional; details: COLO 205, 48 h; outline: as §2
HCT-15 = test: Growth inhibition of human HCT15 cells incubated for 48 hrs by sulforhodamine B assay; format: functional; details: HCT-15, 48 h; outline: as §2
HT-29 = test: Growth inhibition of human HT-29 cells incubated for 48 hrs by sulforhodamine B assay; format: functional; details: HT-29, 48 h; outline: as §2
KM12 = test: Growth inhibition of human KM12 cells incubated for 48 hrs by sulforhodamine B assay; format: functional; details: KM12, 48 h; outline: as §2
SF-268 = test: Growth inhibition of human SF268 cells incubated for 48 hrs by sulforhodamine B assay; format: functional; details: SF-268, 48 h; outline: as §2
SF-539 = test: Growth inhibition of human SF539 cells incubated for 48 hrs by sulforhodamine B assay; format: functional; details: SF-539, 48 h; outline: as §2
LOX IMVI = test: Growth inhibition of human LOXIMVI cells incubated for 48 hrs by sulforhodamine B assay; format: functional; outline: as §2
M14 = test: Growth inhibition of human M14 cells incubated for 48 hrs by sulforhodamine B assay; format: functional; details: M14, 48 h; outline: as §2
SK-MEL-2 = test: Growth inhibition of human SK-MEL-2 cells incubated for 48 hrs by sulforhodamine B assay; format: functional; details: SK-MEL-2, 48 h; outline: as §2
SK-MEL-28 = test: Growth inhibition of human SK-MEL-28 cells incubated for 48 hrs by sulforhodamine B assay; format: functional; details: SK-MEL-28, 48 h; outline: as §2
SK-MEL-5 = test: Growth inhibition of human SK-MEL-5 cells incubated for 48 hrs by sulforhodamine B assay; format: functional; details: SK-MEL-5, 48 h
Outline: (§3)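 NCI-60 screen run per Rubinstein protocol. Sulforhodamine B optical density was read before and after 48 h exposure to compound or vehicle. The single-dose pass at 10⁻⁵ M reported percent growth relative to vehicle control and time-zero cell number. The five-dose follow-up used 10⁻⁴ to 10⁻⁸ M, giving GI₅₀ as the molar concentration causing 50% growth inhibition.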

UACC-62 = test: Growth inhibition of human UACC62 cells incubated for 48 hrs by sulforhodamine B assay; format: functional; details: UACC-62, 48 h; outline: as §3
IGROV-1 = test: Growth inhibition of human IGROV1 cells incubated for 48 hrs by sulforhodamine B assay; format: functional; details: IGROV-1, 48 h; outline: as §2
OVCAR-3 [2] = test: Growth inhibition of human OVCAR3 cells incubated for 48 hrs by sulforhodamine B assay; format: functional; details: OVCAR-3, 48 h; outline: as §2
OVCAR-4 = test: Growth inhibition of human OVCAR4 cells incubated for 48 hrs by sulforhodamine B assay; format: functional; details: OVCAR-4, 48 h; outline: as §2
SK-OV-3 = test: Growth inhibition of human SKOV3 cells incubated for 48 hrs by sulforhodamine B assay; format: functional; details: SK-OV-3, 48 h; outline: as §3
786-0 = test: Growth inhibition of human 786-0 cells incubated for 48 hrs by sulforhodamine B assay; format: functional; details: 786-0, 48 h; outline: as §2
RXF 393 = test: Growth inhibition of human RXF393 cells incubated for 48 hrs by sulforhodamine B assay; format: functional; details: RXF 393, 48 h; outline: as §2
PC-3 = test: Growth inhibition of human PC3 cells incubated for 48 hrs by sulforhodamine B assay; format: functional; details: PC-3, 48 h; outline: as §2
MCF7 = test: Growth inhibition of human MCF7 cells incubated for 48 hrs by sulforhodamine B assay; format: functional; details: MCF7, 48 h; outline: as §2
MDA-MB-231 = test: Growth inhibition of human MDA-MB-231 cells incubated for 48 hrs by sulforhodamine B assay; format: functional; details: MDA-MB-231, 48 h; outline: as §2
Hs-578T = test: Growth inhibition of human Hs578T cells incubated for 48 hrs by sulforhodamine B assay; format: functional; outline: as §2
MDA-MB-468 = test: Growth inhibition of human MDA-MB-468 cells incubated for 48 hrs by sulforhodamine B assay; format: functional; details: MDA-MB-468, 48 h; outline: as §2
Tubulin (Homo sapiens) = Tubulin (Homo sapiens) (UniProt P68371+Q9H4B7+P0DPH7+P68366+Q13509+Q71U36+P04350+Q3ZCM7+P07437+P68363+Q9BQE3+Q6PEY2+Q13885+Q9BVA1+Q9BUF5); test: Inhibition of tubulin (unknown origin) polymerization at 2 uM by immunoblot analysis; format: protein-complex assay
Outline: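 Cell-based assay. Cells were treated with compound at 1.0 and 2.0 μM. Polymerized tubulin (pellet) was separated from unpolymerized tubulin (supernatant), and both fractions were immunoblotted with anti-tubulin antibody.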

[3] = Cytotoxicity against stromal cells (unknown origin) assessed as reduction in cell viability by alamar blue assay; format: cell-based; details: read-out: LD50 (the source's name)

| SMILES | growth, % of control at 10 µM (NCI-H460) | growth, % of control at 10 µM (NCI-H522) | growth, % of control at 10 µM (MDA-MB-435) | growth, % of control at 10 µM (OVCAR-3 [1]) | growth, % of control at 10 µM (A498) | growth, % of control at 10 µM (DU-145) | GI50 (CCRF-CEM) | GI50 (HL-60(TB)) | GI50 (MOLT-4) | GI50 (A549) | GI50 (HOP-62) | GI50 (NCI-H23) | GI50 (COLO 205) | GI50 (HCT-15) | GI50 (HT-29) | GI50 (KM12) | GI50 (SF-268) | GI50 (SF-539) | GI50 (LOX IMVI) | GI50 (M14) | other results |
| --- | --- | --- | --- | --- | --- | --- | --- | --- | --- | --- | --- | --- | --- | --- | --- | --- | --- | --- | --- | --- | --- |
| COc1ccc(/C(=C/c2ccc3ccccc3c2)c2nnn[nH]2)cc1OC | 14.1% | -2.85% | -41% | -17.3% | 14.5% | 20.9% | 3330 nM | 2560 nM | 4160 nM | 3800 nM | 2330 nM | 5290 nM | 2270 nM | 2920 nM | 2690 nM | 2790 nM | 6550 nM | 2380 nM | 5630 nM | 1900 nM | GI50 (SK-MEL-2): 4360 nM; GI50 (SK-MEL-28): 8070 nM; GI50 (SK-MEL-5): 4680 nM; GI50 (UACC-62): 860 nM; GI50 (IGROV-1): 4230 nM; GI50 (OVCAR-3 [2]): 1690 nM; GI50 (OVCAR-4): 7780 nM; GI50 (SK-OV-3): 3630 nM; GI50 (786-0): 5720 nM; GI50 (RXF 393): 2480 nM; GI50 (PC-3): 2360 nM; GI50 (MCF7): 4120 nM; GI50 (MDA-MB-231): 12500 nM; GI50 (Hs-578T): 2230 nM; GI50 (MDA-MB-468): 21500 nM; inhibition (Tubulin (Homo sapiens)): inactive; CC50 [3]: > 50000 nM |
| COc1ccc(/C=C(/c2cc(OC)c(OC)c(OC)c2)c2nnn[nH]2)cc1O | 2.67% | -6.32% | -8.4% | -8.5% | -3.5% | 3.41% | < 10 nM | < 10 nM | < 10 nM | < 10 nM | < 10 nM | < 10 nM | 970 nM | < 10 nM | 2200 nM | < 10 nM | < 10 nM | < 10 nM | < 10 nM | < 10 nM | GI50 (SK-MEL-2): < 10 nM; GI50 (SK-MEL-28): < 10 nM; GI50 (SK-MEL-5): < 10 nM; GI50 (UACC-62): < 10 nM; GI50 (IGROV-1): < 10 nM; GI50 (OVCAR-3 [2]): < 10 nM; GI50 (OVCAR-4): < 10 nM; GI50 (SK-OV-3): < 10 nM; GI50 (786-0): < 10 nM; GI50 (RXF 393): < 10 nM; GI50 (PC-3): < 10 nM; GI50 (MCF7): < 10 nM; GI50 (MDA-MB-231): < 10 nM; GI50 (Hs-578T): < 10 nM; GI50 (MDA-MB-468): < 10 nM; inhibition (Tubulin (Homo sapiens)): Active; CC50 [3]: > 50000 nM |
